Screening data deposited in PubChem by several laboratories.
STAT1 inh: STAT1 signaling inhibition; NIH 3T3 STAT1-luciferase reporter, IFN-gamma, luminescence; inhibition, % at 5.5 µM; 0.35% of 200,000 active;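 active means inhibition above a set limit, the mean inhibition across all tested compounds plus 3 SD, cut at about 34% in these data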;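 further: 0% = IFN-gamma with DMSO and 100% = IFN-gamma with 300 µM nifuroxazide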
NF-kB expr up: NF-kB expression increase, human neuronal cells; NF-kB reporter expression; active compounds read high; fold change at 12.5 µM; 1.6% of 190,000 active; in the data active means fold change above about 3.3
STAT3 inh-1: inhibitors of IL-6 induced STAT3 signaling; U3A cells, IL-6 STAT3-luciferase reporter, luminescence; host cell line lacks STAT1; inhibition, % at 5.5 µM; 0.89% of 190,000 active; AID 862;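 active means inhibition above the mean inhibition across all screened compounds plus 3 SD, cut at about 44% in these data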;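 further: 0% = DMSO only wells and 100% = 100 µM nifuroxazide control wells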
STAT3 activator: increases IL-6 driven STAT3 reporter signal | U3A cells, IL-6 STAT3-luciferase reporter, luminescence; 100% = signal with IL-6 EC80 alone | activation (% of control), % at 5.6 µM | 0.91% of 190,000 active | AID 871;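 active means activation above the screen-wide mean of compound activation plus 3 SD, cut at about 130% in these data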;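 further: 0% = background luminescence of wells with medium and substrate only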
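Material: human U3A cells carrying STAT3-luciferase construct. Measured by: reporter luminescence signal. Timing: compound 1 h, then IL-6 6 h at 37 °C.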
STAT1 act: STAT1 signaling activation | NIH 3T3 STAT1-luciferase reporter, IFN-gamma, luminescence; 100% = IFN-gamma alone, no compound | activation (% of control), % at 5.5 µM | 2.6% of 200,000 active | AID 932;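 active means activation above the screen-wide mean activation plus 3 SD, cut at about 130% in these data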;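 further: raw ratio to IFN-gamma control signal so 100% means no change and 0% no light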
APP 5'UTR act: activates APP 5'UTR luciferase reporter; SH-SY5Y APP 5'UTR luciferase reporter, luminescence; zero percent = DMSO vehicle wells; activation, % at 2 µM; 1% of 190,000 active;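 active means activation above a set limit, based on mean plus 3 SD of controls, cut at about 140% in these data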
STAT3 inh-2: confirmation of STAT3 signaling inhibitors. shares compounds with STAT3 inh-1. U3A cells, IL-6 STAT3 luciferase reporter, luminescence; cell line lacks STAT1. inhibition, % at 5.7 µM. 45% of 1,200 active;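 active means inhibition above the hit cutoff computed for the primary STAT3 screen, cut at about 44% in these data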;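 further: 0% = IL-6 plus DMSO and 100% = IL-6 plus nifuroxazide control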
NFkB inh STAT3ct: inhibits NF-kappaB, counter-screen to STAT3 inhibitors. 36% of 1,200 active. inhibition, % at 5.7 µM. HEK293T NF-kB luciferase reporter, TNF-alpha induced. AID 1308. shares compounds with STAT3 inh-1;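 active means inhibition above the mean of solvent-only control wells plus 3 SD, cutoff set per campaign, cut at about 13% in these data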;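 further: 0% = TNF-alpha with DMSO and 100% = TNF-alpha with MG high control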
STAT1 inh STAT3c: counter-screen for STAT3 inhibitors: STAT1 inhibition | AID 1317 | shares compounds with STAT3 inh-1 | 27% of 1,200 active | NIH 3T3 STAT1-luciferase reporter, IFN-gamma induced, luminescence | inhibition, % at 5.7 µM;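 active means inhibition above the mean plus 3 SD of solvent-only control wells, limit set per screening run, cut at about 16% in these data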;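 further: 0% = DMSO with IFN-gamma and 100% = nifuroxazide control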
Active calls of the source: *; x = no result shown. Compounds with a hit are over-represented: about 5.1% of the library has one in this group of screens.

SMILES | STAT1 inh | NF-kB expr up | STAT3 inh-1 | STAT3 activator | STAT1 act | APP 5'UTR act | STAT3 inh-2 | NFkB inh STAT3ct | STAT1 inh STAT3c
O=C(/C=C/c1ccc(Cl)cc1Cl)Nc1cccc(S(=O)(=O)NC2=NCCC2)c1 | 22 | 7.2* | 52* | 57 | 78 | 79 | 33 | 6 | -5
O=C(O)C1CC(=O)N(c2ccc(OCc3ccccc3)cc2)C1 (stereo not drawn) | 4 | 1.2 | 6 | 101 | 96 | -6 | x | x | x
O=C(Cn1cc(S(=O)(=O)Cc2ccccc2)c2ccccc21)Nc1ccccc1 | 3 | 0.94 | -24 | 123 | 97 | 7 | x | x | x
Clc1ccc(OCc2nc(-c3ccccn3)no2)c(Br)c1 | -8 | 3.2 | 57* | 56 | 107 | 138* | 13 | -16 | -124
CCOC(=O)C1CCN(C(c2cccnc2)c2c(NC(=O)c3ccco3)sc(C)c2C)CC1 (stereo not drawn) | 6 | 0.92 | 50* | 58 | 94 | 9 | 64* | 14* | -2
COc1ccc(O)c(C(=O)CC(=O)c2ccccc2)c1 | -34 | 3.4* | 70* | 42 | 132* | 134 | 15 | -25 | -101
COc1ccc(OC)c(NC(=O)CSc2ncnc3c2cnn3-c2ccccc2Cl)c1 | 31 | 3.3* | 79* | 35 | 76 | 11 | 81* | 31* | 26*
COc1ccc2oc(=O)c(-c3nc4ccccc4o3)cc2c1 | -11 | x | 0 | 100 | 110 | 134 | x | x | x
O=C(OCCN1C(=O)c2cccc3c(N4CCOCC4)ccc(c23)C1=O)c1ccccc1Cl | 10 | 0.34 | 44* | 63 | 91 | -15 | 47* | 16* | 12
Clc1ccc2nc(-c3ccc(Br)s3)cn2c1 | 5 | 3.5* | 58* | 51 | 96 | 230* | -31 | -34 | -140
COc1ccc(C(=O)Nc2cc(C(=O)NCCc3ccccc3)ccc2Cl)cc1 | -8 | 1.1 | -9 | 108 | 107 | 31 | x | x | x
N#C/C(=C\Nc1ccc2c(c1)OCCO2)c1nc(-c2ccccc2)cs1 | -6 | 1.2 | 2 | 102 | 106 | 10 | x | x | x
CSc1cccc(NC(=O)c2cnccn2)c1 | -7 | 1.5 | 16 | 91 | 106 | 3 | x | x | x
COc1ccc(-c2cc(=O)c3cc(OC)ccc3o2)cc1 | -25 | 5.3* | 73* | 42 | 122 | 155* | 53* | 31* | -47
COc1ccc2cc(/C(C)=N/NC(=O)c3cc(-c4cccnc4)nc4ccccc34)ccc2c1 | 8 | 1.1 | -7 | 109 | 93 | -14 | x | x | x
Cc1ccoc1C(=O)Nc1ccc(CC(=O)O)cc1 | 27 | 0.58 | 57* | 52 | 75 | -79 | 51* | 27* | 14
Cc1cc(C)n(Cc2ccc(NC(=O)c3ccc(COc4ccccc4Br)cc3)cc2)n1 | 5 | 0.77 | 52* | 59 | 89 | -12 | 52* | 9 | -1
COc1ccc(C(=O)NC(=S)NCC2CCCO2)cc1 (stereo not drawn) | -18 | 1.5 | 12 | 96 | 116 | -4 | x | x | x
Cc1cc(C)c(C#N)c(SCc2nnc(-c3ccccc3)o2)n1 | 12 | 0.23 | 67* | 46 | 89 | 44 | 12 | -3 | -86
Cc1nn(C)c(C)c1/C=C/C(=O)c1ccc(Cl)cc1Cl | 25 | 1.8 | 66* | 46 | 76 | -4 | 65* | 13* | 16
CCN(CC)c1ccc(/C=C/c2nc3ccccc3s2)cc1 | 23 | 1.4 | 66* | 50 | 79 | 76 | 23 | -8 | -91
Cc1cccc2cc3c(N)c(C#N)sc3nc12 | -11 | 1 | 50* | 64 | 110 | -16 | 29 | -7 | -27
CCCC(=O)N1CCN(c2ccc(NC(=O)c3cc4ccccc4o3)cc2Cl)CC1 | 12 | 0.34 | 50* | 60 | 89 | 7 | 43 | 3 | -2
CC(C)Cn1c(N)c(C(=O)CSc2ccccc2)c(=O)n(C)c1=O | 1 | 1 | 45* | 62 | 99 | -1 | 44* | -4 | -1
C[n+]1cccc(C(=O)NNC(=O)C23CC4CC(CC(C4)C2)C3)c1 | -5 | 1.5 | 7 | 97 | 103 | -15 | x | x | x
SMILES | STAT1 inh | NF-kB expr up | STAT3 inh-1 | STAT3 activator | STAT1 act | APP 5'UTR act | STAT3 inh-2 | NFkB inh STAT3ct | STAT1 inh STAT3c
CCOc1ccc(NC(=O)N2CCN(c3nc4ccccc4s3)CC2)cc1 | 25 | 1.1 | 55* | 57 | 77 | 3 | 39 | 3 | 17*
O=C1CN(c2nc(-c3cccnc3)nc3sc4c(c23)CCCC4)CCN1 | -9 | 0.49 | 6 | 105 | 106 | 20 | x | x | x
O=C(NCCc1ccccc1)c1ccc(Cl)c([N+](=O)[O-])c1 | -16 | 2.3 | -7 | 106 | 115 | 37 | x | x | x
CS(=O)(=O)N1CCN(c2ccc([N+](=O)[O-])c(NCc3cccnc3)c2)CC1 | 1 | 1.1 | 7 | 101 | 98 | 6 | x | x | x
CCc1ccc(/C=C2\CN(CC)Cc3c2nc2ccccc2c3C(=O)O)cc1 | -2 | 1.1 | 4 | 107 | 102 | -5 | x | x | x
Nc1ccc(NC(=O)c2cccs2)cc1 | -7 | 1.2 | 4 | 101 | 105 | -9 | x | x | x
COc1ccc(CC(=O)Nc2cccc(-c3nnc(-c4cccc(C)c4)o3)c2)cc1OC | 7 | 0.48 | 44* | 68 | 92 | 68 | 62* | 12 | -3
CCOc1ccc(N=c2scc(-c3ccc(OC)cc3)n2CCO)cc1 | 3 | 0.91 | 59* | 54 | 98 | 30 | 18 | -2 | -5
Cc1ccc(NC(=O)c2sc3ccccc3c2Cl)nc1 | -31 | 3.2 | 49* | 66 | 128 | 192* | 0 | 0 | -72
Cc1cc(/C=C2\Cc3ccccc3C2=O)c(C)n1-c1ccccc1 | -4 | 1.2 | 71* | 41 | 104 | 105 | 23 | -15 | -100
O=C(Nc1cccc(S(=O)(=O)N2CCCCCC2)c1)c1ccc2ccccc2n1 | -1 | 1.1 | -14 | 108 | 100 | 20 | x | x | x
CCCCOC(=O)Nc1ccc(C(N)=O)cc1 | -22 | 1.5 | -9 | 108 | 120 | -7 | x | x | x
Clc1ccccc1-c1nnc(-c2ccc3c(c2)OCO3)o1 | -14 | 7.4* | 44* | 66 | 111 | 125 | 11 | -26 | -106
Cc1cc(C)nc(/N=C(/NC(=O)Nc2cccc(Cl)c2)Nc2ccccc2)n1 | -5 | 1 | 22 | 89 | 104 | -1 | x | x | x
COc1cccc(CNC(=O)Cc2nc3nc(C)cc(C)n3n2)c1 | 0 | 1.1 | 0 | 100 | 100 | x | x | x | x
